Results: paper PMC5362268 (Cell, 2017)
Values after ≈ are worked out from the molar mass of the structure shown. Values joined by “and” are separate entries in the source; they are usually repeats but may differ in a detail not shown here. Identical values can stand only once.

How the values were obtained:
[1] = system: pERK and pAKT in BRAF-CAAX-containing MEFs; experiment: Western blots of mouse embryo fibroblasts; type: cell-based; conditions: compared with Kras MEFs
Procedure, shortened: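 MEFs seeded at 0.25 million/well in DMEM with Glutamax, 10% heat-inactivated FBS and P/S. Serum-starved 24 h, then given test compound in serum-free medium; EGF 10 ng/ml for 15 min where indicated. Band intensities background-subtracted; pERK and pAKT expressed as (phospho/tubulin)/(total/tubulin) and normalised to DMSO.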

[2] = biological target: T1, KRAS^G12D-GppNHp (Homo sapiens, UniProt P01116, G12D); experiment: Isothermal titration calorimetry; type: binding
Procedure, shortened: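 Test compound in the cell at 200 µM (1.25% DMSO); protein in the syringe at 2.0 mM, DMSO-matched. Run at 25 °C: 19 × 2 µl injections, 180 s apart; reference power 5 µcal/sec.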

[3] = system: wild-type mice; experiment: Toxicity and body weight in wild-type mice; type: in vivo, mouse; conditions: individual mice
[4] = system: SW480 (KRAS^G12V); experiment: Multicellular tumor spheroids; type: cell-based, human; conditions: low-adherence plates, 72 h
[5] = Microsomal stability assay; type: in vitro ADME; conditions: human, over 120 minutes
Procedure, shortened: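 Liver microsomes incubated in 100 mM phosphate buffer, pH 7.4, supplemented with an NADPH-regenerating system (solutions A and B).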

[6] = Solubility of compound 3144; type: physicochemical
[7] = Pharmacokinetic analysis in mice; type: in vivo, mouse; conditions: 20 mg/kg, plasma
Procedure, shortened: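 Plasma flash-frozen in liquid nitrogen, stored at −80 °C, and assayed by UPLC-MS-MS. Plasma from six untreated mice used for calibration and matrix correction. AUCINF calculated from t = 0 to infinity using calculated half-life and last measured concentration.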

[8] = system: PDTALL22 patient T-ALL xenograft; experiment: Patient-derived xenograft study; type: in vivo, mouse; conditions: 30 mg/kg IP
Procedure, shortened: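 Retrovirally transduced luciferase-expressing T-ALL cells were expanded in primary recipients, harvested from spleen and injected into secondary recipients. These were randomised into two groups of 5 with equal luciferase load. Dosing: vehicle or 30 mg/kg IP in 5% DMSO in HBSS pH 4 on days 0, 1, 4, 5, 7, 8. Imaging on days 0, 4 and 8; sacrifice on day 8 for spleen weight and human CD45+ cells.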

[9] = KC mouse weights on study; type: in vivo; conditions: individual mice
[10] = biological target: T1, KRAS^G12D-GppNHp; experiment: Microscale thermophoresis; type: binding; conditions: selectivity panel
Procedure, shortened: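 To strip endogenous nucleotide, KRAS G12D (250 μM) in 25 mM HEPES, 100 mM NaCl, 20 mM EDTA and 1 mM GppNHp was shaken at 220 rpm, 30 °C, before MST.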

[11] = biological target: KRAS^G12D I36N (Homo sapiens, UniProt P01116, G12D/I36N); experiment: MST, I36N point mutant; type: binding; conditions: compared with KRAS^G12D
[12] = system: MDA-MB-231 xenograft; experiment: Xenograft therapeutic study in mice; type: in vivo, mouse; conditions: 180 mg/kg orally, 10 doses, 15 days of treatment, nude mice
Procedure, shortened: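 Eight-week-old female nude mice received 7 million MDA-MB-231 cells subcutaneously. After 3 d they were randomised at ~58 mm³ tumours. Dosing was oral, 180 mg/kg (12 mg/mL, 10% DMSO, pH 4) or vehicle, 10 doses over 14 d. Tumours measured by caliper every 2 d; volume = 0.523 × length × width².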

[13] = system: RALA-GTP in BJeLR cells; experiment: RALA activation assay; type: cell-based, human
Procedure, shortened: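 BJeLR cells seeded 16 h before use in DMEM with 2% FBS, then given medium with test compound (from 10 mM DMSO stock) for 6 h. Cells washed twice with ice-cold 25 mM Tris, 100 mM NaCl, 1 mM TCEP, 5 mM MgCl2, 0.1% Tween-20 with protease inhibitor. RALA-GTP pulled down on beads, eluted in SDS buffer and blotted.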

[14] = system: pERK and pAKT in Hras^−/−; Nras^−/−; Kras^flox/flox MEFs; experiment: Western blots of mouse embryo fibroblasts; type: cell-based; conditions: treatment for 0.6 h, 1 h or 16 h, EGF stimulated
Procedure, shortened: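 MEFs seeded at 0.25 million/well in DMEM with Glutamax, 10% heat-inactivated FBS and P/S, grown to 80% confluence, then serum-starved 24 h. Serum-free treatment with 5 μM test compound for 35 min or 1 h, or 2 μM for 16 h, then EGF 10 ng/ml for 15 min. Quantified as (phospho/tubulin)/(total/tubulin), normalised to DMSO.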

[15] = system: pAKT (S473), pERK1/2 and cleaved caspase-3 in KP^f/fC pancreatic tumors; experiment: KP^f/fC mouse pharmacodynamic study; type: in vivo; conditions: post- vs pre-treatment tumor samples

NC1(C(=O)NCCCn2cc(-c3ccc(OC(F)(F)F)cc3)c3cc(CN4CCN(Cc5c(Cl)cccc5Cl)CC4)ccc32)CCNCC1 [compound 3144, 4-amino-N-(3-(5-((4-(2,6-dichlorobenzyl)piperazin-1-yl)methyl)-3-(4-(trifluoromethoxy)phenyl)-1H-indol-1-yl)propyl)piperidine-4-carboxamide]
pERK and pAKT abundance [1]: more resistant
Kd [2]: 17.8 ± 4.5 µM
WT mouse weights ([3]; day 1 on study): 21.36 and 20.39 and 22.08 and 23.6 and 25
WT mouse weights ([3]; day 2 on study): 20 and 18.8 and 20.6 and 22.7 and 23.38
WT mouse weights ([3]; day 3 on study): 20 and 18.4 and 20.1 and 21.87 and 22.16
WT mouse weights ([3]; day 4 on study): 20.77 and 17.4 and 19 and 21.08 and 23
WT mouse weights ([3]; day 5 on study): 20.78 and 17.27 and 18.6 and 21.4 and 22.18
spheroid size [4]: decreased in size in a dose-dependent manner
stability in liver microsomes [5]: relatively stable
concentration without visible precipitation ([6]; aqueous buffers (e.g., phosphate buffered saline), room temperature, 1.5% DMSO): ≥ 250 µM
solubility ([6]; aqueous solutions, aqueous buffer, kinetic from dmso stock): 5 µM (≈ 3.59 µg/mL)
Tlast ([7]; IP, male C57BL/6 mice): 12 h
Tlast ([7]; IV, male C57BL/6 mice): 12 h
HL_Lambda_z ([7]; PO, male C57BL/6 mice): >12 h
Tlast ([7]; PO, male C57BL/6 mice): 12 h
AUC(0-inf) ([7]; male, C57BL/6, mouse, po): 5650 ng·h/mL
percent of infiltrative human CD45+ cells in spleen ([8]; day 8): reduction
spleen cellularity (hematoxylin and eosin) ([8]; day 8): decreased cellularity
spleen size ([8]; day 8): decrease in size
tumor burden (luciferase imaging) ([8]; days 0, 1, 4, 5, 7, 8, imaged after 4 and 8 days): decrease in tumor burden
KC mouse weights ([9]; day 1 on study): 33 and 30.5 and 30.7 and 33.5 and 35.8
KC mouse weights ([9]; day 2 on study): 32.2 and 28.1 and 27.8 and 33.5 and 34.5
KC mouse weights ([9]; day 3 on study): 29.9 and 24.84 and 32 and 26.86
KC mouse weights ([9]; day 4 on study): 28.8 and 23.6 and 30.5
KC mouse weights ([9]; day 5 on study): 28.5 and 30.2
binding by MST [10]: detected binding
binding affinity to I36N mutant [11]: reduced binding affinity
tumor growth [12]: inhibition of tumor growth
RALA-GTP [13]: decreased
pERK and pAKT abundance [14]: moderately decreased
cleaved caspase-3 in tumor [15]: modest increase
pAKT (S473) and pERK1/2 in tumor ([15]; 30 mg/kg IP once daily): decrease
